In the library only some 3.5% were active in any assay of this set; here they are far more common.
RGS4 inh – inhibitors of human RGS4. P49798. 0.45% of 310,000 active. HEK293 M3R/RGS4 inducible, Fluo-4 calcium flux; hits give high values; triggered by carbachol at its EC20. AID 463165. B-score at 10 µM;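 active means B-score, a plate-corrected calcium signal, over three deviations above library mean, with baseline fluorescence within five deviations of library mean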;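 further: RGS4 expression induced by doxycycline in cells with stable M3 receptor; B-score is computed from the integrated fluorescence ratio over baseline after carbachol; higher B-score means a larger calcium signal and so more RGS4 inhibition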
Target sequence (P49798 whole entry, looked up): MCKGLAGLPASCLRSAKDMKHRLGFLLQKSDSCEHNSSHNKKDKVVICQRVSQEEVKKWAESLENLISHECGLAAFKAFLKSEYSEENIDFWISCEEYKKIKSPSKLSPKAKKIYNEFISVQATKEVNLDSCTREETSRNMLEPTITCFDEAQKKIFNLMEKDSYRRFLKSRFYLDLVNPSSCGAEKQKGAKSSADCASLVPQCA
MrgX1 agonist – agonists of human MrgX1 receptor. Q96LB2. MrgX1-HEK293 cells, Fluo-4 calcium fluorescence, agonist mode; hits give high values. B-score at 10 µM. 0.44% of 310,000 active. AID 588627;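 active means calcium response B-score plate-corrected fluorescence ratio at least 3 library SD, with starting fluorescence B-score inside 5 SD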
Target sequence (Q96LB2 whole entry, looked up): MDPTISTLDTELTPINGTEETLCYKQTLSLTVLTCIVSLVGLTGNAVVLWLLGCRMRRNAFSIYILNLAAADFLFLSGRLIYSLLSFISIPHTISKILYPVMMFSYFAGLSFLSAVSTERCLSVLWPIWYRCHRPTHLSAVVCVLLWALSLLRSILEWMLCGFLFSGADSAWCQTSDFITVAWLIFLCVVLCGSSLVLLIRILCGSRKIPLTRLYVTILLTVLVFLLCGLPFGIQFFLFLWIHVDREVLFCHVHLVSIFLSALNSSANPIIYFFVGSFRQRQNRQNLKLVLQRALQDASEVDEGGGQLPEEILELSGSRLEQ
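Material: MrgX1-expressing HEK293 cells; input: 15,000 cells per well; doses: test compound given as first of three sequential additions; schedule: overnight plating before 1 h dye loading; technique: Fluo-4 NW calcium-flux fluorescence, kinetic read; evaluation: baseline-normalised fluorescence change ratio, B-scored; control set: plate-wise positive and negative controls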
MrgX1 antag – antagonists of human MrgX1 receptor; Q96LB2; MRGX1-HEK293 calcium flux, Fluo-4, BAM8-22 antagonism; hits give low values; B-score at 10 µM; 1.3% of 310,000 active;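 active means calcium-response B-score plate-corrected more than 3 library SD below zero, starting fluorescence within 5 deviations, no agonist response on first addition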;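 further: peak minus trough fluorescence over baseline after final BAM8-22 challenge near maximal dose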
RGS4 pot – RGS4 potentiation or activation | AID 463111 | 0.92% of 310,000 active | B-score at 10 µM | HEK293 M3R/inducible RGS4, carbachol calcium flux Fluo4; hits give low values;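 active means B-score of the integrated calcium signal more than 4 SD below the library mean, with starting fluorescence not abnormally high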;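 further: negative B-score means reduced calcium response which marks RGS4 activation or potentiation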
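Test system: HEK293 cells with stable M3R and inducible RGS4; also added: carbachol at ECmax as muscarinic agonist stimulus; schedule: dye loading 30 min 37 °C, buffer rest 30 min RT; technique: kinetic calcium fluorescence imaging with Fluo4-AM dye, 2 µM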
MrgX1 allo act – allosterically activates human MrgX1 receptor signaling. MrgX1-HEK293, Fluo-4 calcium flux, FDSS; hits give high values. B-score at 10 µM. 0.63% of 310,000 active. Q96LB2;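 active means plate-corrected calcium response at least 3 library SD above typical, normal starting fluorescence, not activating the receptor alone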;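 further: compound read alongside a low EC10 to EC30 dose of BAM8-22 agonist; peak minus trough fluorescence over baseline measured at the second addition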
Starred values were filed as active, the others as inactive; i = inactive; x = no result given.

SMILES	RGS4 inh	MrgX1 agonist	MrgX1 antag	RGS4 pot	MrgX1 allo act
Cc1ccc(C)c(Cn2c(C(=O)OC(C)C)cc3c2ccn3C)c1	i	i	i	-7*	i
CC(NC(=O)/C=C/c1ccco1)c1nc2ccccc2n1Cc1c(Cl)cccc1Cl (stereo not drawn)	i	i	i	i	i
CCCn1nnc(NC(=O)/C=C/c2ccc(C(C)C)cc2)n1	i	i	i	i	i
CC(C)C[C@H](NC(=O)c1[nH]cnc1C(=O)Nc1ccccc1)C(=O)OC(C)(C)C	i	i	i	i	i
Cc1cc(C)n2nc(SCC(=O)Nc3c(C)n(C)n(-c4ccccc4)c3=O)nc2n1	i	i	-4.6*	i	i
CCOCCCNc1nc2c(C)cccn2c(=O)c1/C=C1\SC(=S)N(CC(C)C)C1=O	i	i	-6.8*	i	i
CC(C)c1ccc(NC2CCCN(C(=O)c3cccs3)C2)cc1 (stereo not drawn)	i	i	i	i	i
Cc1ccsc1/C=N/Nc1ccc(F)cc1F	i	i	i	i	i
COc1ccc(/C=C(\NC(=O)c2cccs2)C(=O)Nc2cccc3ccccc23)cc1OC	i	28*	i	i	i
Cc1ccc(NC(=O)/C(C#N)=C/c2ccc(C)s2)c(C)c1	i	i	-4.7*	i	i
CCOCCCNC(=S)N(CCCN(C)C)Cc1cc2cc3c(cc2[nH]c1=O)OCCO3	i	i	i	i	i
Cc1cc(Cl)ccc1OCC(=O)NN1C(=O)C2C3C=CC(C3)C2C1=O (stereo not drawn)	i	i	-6.1*	i	i
CCOc1ccc(/C(C)=N\NC(=O)Cc2ccccc2)cc1	i	i	i	i	i
Cc1ccc2c(c1)N(C(=O)CCC(=O)NCCCN1CCC(Cc3ccccc3)CC1)CCO2	i	i	i	i	i
COC(=O)C1Cc2c([nH]c3ccccc23)C2(CCN(Cc3ccccc3)CC2)N1 (stereo not drawn)	i	i	i	i	i
O=C(Cc1ccccc1)N1CCN=C1SCc1cccc([N+](=O)[O-])c1	i	i	i	i	i
CN1CCc2c(sc(NC(=O)c3ccc4ccccc4c3)c2C(N)=O)C1	i	38*	i	i	i
Cc1ccc(NC(=O)C2CCCN2S(=O)(=O)c2ccc3c(c2)n(C)c(=O)c(=O)n3C)cc1C (stereo not drawn)	i	i	i	-7*	i
CCC(C)N(CCNC(=O)CC1Oc2ccc(C)cc2NC1=O)C1CCCCC1 (stereo not drawn)	i	i	i	-7.3*	i
O=C(CSc1nnc(-c2ccccc2)o1)N1CCCCC1	i	i	i	i	i
NC(=O)Cn1nc([N+](=O)[O-])nc1Oc1ccccc1F	i	i	i	i	i
COc1ccc(N(C)C(=O)c2ccc3c(Cl)c4c(nc3c2)CCCC4)c(OC)c1	i	i	i	-7.1*	i
CC1=CC(=Nc2c(C)n(C)n(-c3ccccc3)c2=O)C=CC1=O	11*	i	i	i	i
CCOCCCNc1nc2c(C)cccn2c(=O)c1/C=C1\SC(=S)N(C(C)CC)C1=O (stereo not drawn)	i	i	-15*	i	i
O=C1CC(c2ccc(Cl)cc2)CC(=O)C1CS(=O)(=O)c1ccccc1 (stereo not drawn)	i	i	i	-7.2*	i
SMILES	RGS4 inh	MrgX1 agonist	MrgX1 antag	RGS4 pot	MrgX1 allo act
Cc1cc(C)c(S(=O)(=O)N2CCCOC2CNC(=O)C(=O)NCc2ccco2)c(C)c1 (stereo not drawn)	i	i	i	i	i
CCCCn1c(SCC(N)=O)nc2ccc(N3CCOCC3)cc2c1=O	i	i	i	i	i
CCOc1ccc(-n2nnnc2SCC(=O)Nc2cccc(O)c2)cc1	i	i	i	i	i
COc1ccc(-c2cc(-c3ccccc3)nc(Cl)n2)cc1OC	i	i	i	-7*	i
O=C(N/N=C/c1ccc(-c2ccc(Cl)c(C(=O)O)c2)o1)c1cc2c(ccc3ccccc32)o1	i	i	-9.8*	i	i
COc1ccc(-c2noc(N3CCCC(C(=O)Nc4ccccc4F)C3)n2)cc1 (stereo not drawn)	i	i	i	i	i
O=C(NNC(=S)NC(=O)c1ccc(Br)cc1)c1cccc([N+](=O)[O-])c1	i	i	i	i	i
C=CCn1c(C)cc(C(=O)CSc2nc3ccccc3c(=O)[nH]2)c1C	x	i	i	x	i
CC(=O)Nc1ccc(NC(=O)C(C)OC(=O)CCCOc2ccc(Cl)cc2C)cc1 (stereo not drawn)	i	i	-7.8*	i	i
CC1N(C)c2cccc3cccc(c23)N1C	i	33*	i	i	i
CCCCCCCCC(=O)N/N=C/c1ccccn1	i	i	i	i	i
O=C(Nc1ccc(CN2CCCCC2)cc1)c1c(F)c(F)c(F)c(F)c1F	i	i	i	-7.3*	i
CC(=O)NC(=S)NNC(=O)C(c1ccccc1)c1ccccc1	i	i	i	i	12*
CCn1cc(C(=O)O)c(=O)c2cc(F)c(N/N=C/c3ccccc3[N+](=O)[O-])cc21	i	i	i	-9.4*	i
Cc1cccc(NC(=O)c2n[nH]c([N+](=O)[O-])c2Br)c1C	i	i	i	i	7.1*
COc1ccc(-c2nnc(SCc3ccc(C(=O)O)cc3)n2N)cc1	i	i	i	i	i
Nc1nc(Nc2cccc(Cl)c2)nc(NCCO)c1[N+](=O)[O-]	i	i	i	i	i
CSCC[C@H](NC(=O)[C@@H]1Cc2ccccc2CN1)C(=O)Nc1ccc2c(c1)OCCO2	i	i	i	i	i
CCOC(=O)C1=C(COC(=O)/C=C/c2cccc(OC)c2)NC(=O)NC1C (stereo not drawn)	i	i	i	-7*	i
O=C(COC(=O)c1cccc([N+](=O)[O-])c1)c1ccc(OCc2ccccc2)cc1	i	i	i	-8.4*	i
COc1cc(S(=O)(=O)N(C)C2CCCCC2)c(C)cc1C	i	x	x	i	x
Cc1nnc(SCC(=O)NC(=O)NC(C)C)s1	i	i	i	i	i
CNC(=S)Nc1cccc(C(=O)OC)c1	i	i	i	i	i
